ChEMBL document CHEMBL1123507, “Antipicornavirus activity of substituted phenoxybenzenes and phenoxypyridines” (J Med Chem, 1986)
In brackets after ≈: the same amount, converted by molar mass.

How the values were obtained:
Enterovirus [1] = assay: Ratio of the MIC50 of 6-(4-Nitro-phenoxy)-nicotinonitrile compared to compound obtained in the same test for Rhinovirus (RV)-2; type: functional
Procedure, shortened: (§1)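 Relative activity was calculated as the MIC50 of the positive control 5-cyano-2-(4-nitrophenoxy)pyridine divided by the MIC50 of the test compound. Both were measured in parallel in the same HeLa CPE test (48/72 h microscopic reading) against RV-1A, RV-2 or coxsackievirus A21.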

Coxsackievirus [2] = assay: Lowest concentration to reduce viral effect by 50% or more against coxsackie virus A21; type: functional
Procedure, shortened: (§2)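 HeLa monolayers were seeded at (1.0-1.3) × 10^5 cells/well, grown 24 h at 36 °C in 5% CO2 to 60–75% cover, then refed with maintenance medium (1-2% heat-inactivated FCS) containing two-fold serial compound dilutions made from a 200 μg/mL stock in Me2SO/medium, with final Me2SO ≤0.1%. Cells were challenged with 10-100 TCID50 virus, and CPE was read microscopically at 48 and 72 h. MIC50 was the lowest concentration giving ≥50% CPE reduction versus virus control. Cytotoxicity was the lowest concentration causing cell death, a growth change or a morphology change in uninfected cultures.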

Enterovirus [3] = assay: Lowest concentration to reduce viral effect by 50% or more against Rhinovirus (RV)-2; type: functional; procedure, shortened: as §2
Enterovirus [4] = assay: Ratio of the MIC50 of 6-(4-Nitro-phenoxy)-nicotinonitrile compared to compound obtained in the same test for Rhinovirus (RV)-1A; type: functional; procedure, shortened: as §1
HeLa = assay: Cytotoxicity concentration in HeLa cells; type: cell-based; conditions: human; procedure, shortened: as §2
Enterovirus [5] = assay: Lowest concentration to reduce viral effect by 50% or more against Rhinovirus (RV)-1A; type: functional; procedure, shortened: as §2
Coxsackievirus [6] = assay: Ratio of the MIC50 of 6-(4-Nitro-phenoxy)-nicotinonitrile compared to compound obtained in the same test for coxsackie A21; type: functional; procedure, shortened: as §1

For `N#Cc1ccc(Oc2ccc([N+](=O)[O-])cc2C#N)cc1`, the Relative activity (Enterovirus [1]) was 1.1, the MIC50 (Coxsackievirus [2]) was 18.9 µM (≈ 5.01 µg/mL) and the MIC50 (Enterovirus [3]) was 9.4 µM (≈ 2.49 µg/mL). The Relative activity (Enterovirus [4]) was 2.2, the Toxicity (HeLa) was over 38 µM and the MIC50 (Enterovirus [5]) was 9.4 µM (≈ 2.49 µg/mL). The Relative activity (Coxsackievirus [6]) was 0.33.

`CS(=O)(=O)c1ccc(Oc2ccc(Br)cc2)cc1` showed a Relative activity (Enterovirus [1]) of 19.7, an MIC50 (Coxsackievirus [2]) of 7.6 µM (≈ 2.49 µg/mL) and an MIC50 (Enterovirus [3]) of 1 µM (≈ 0.327 µg/mL). For the same compound, the Relative activity (Enterovirus [4]) was 9.8, the Toxicity (HeLa) was 38 µM and the MIC50 (Enterovirus [5]) was 1.9 µM (≈ 0.622 µg/mL). For the same compound, the Relative activity (Coxsackievirus [6]) was 2.5.

In the case of `CS(=O)(=O)c1ccc(Oc2ccc(Cl)cc2)cc1`, the Relative activity (Enterovirus [1]) is reported as 5.9, the MIC50 (Coxsackievirus [2]) is reported as 2.2 µM (≈ 0.622 µg/mL) and the MIC50 (Enterovirus [3]) is reported as 4.4 µM (≈ 1.24 µg/mL). It also gave a Relative activity (Enterovirus [4]) of 11.8, a Toxicity (HeLa) of 44 µM and an MIC50 (Enterovirus [5]) of 4.4 µM (≈ 1.24 µg/mL). The Relative activity (Coxsackievirus [6]) was 11.8.

In the case of `CS(=O)(=O)c1ccc(Oc2ccc([N+](=O)[O-])cc2)cc1`, the Relative activity (Enterovirus [1]) is reported as 2.4, the MIC50 (Coxsackievirus [2]) is reported as 0.85 µM (≈ 0.249 µg/mL) and the MIC50 (Enterovirus [3]) is reported as 21.3 µM (≈ 6.25 µg/mL). The Relative activity (Enterovirus [4]) was 1.2, the Toxicity (HeLa) was 171 µM and the MIC50 (Enterovirus [5]) was 42.7 µM (≈ 12.5 µg/mL). For the same compound, the Relative activity (Coxsackievirus [6]) was 6.1.

`N#Cc1ccc(Oc2ccc(Cl)c(Cl)c2)nc1` was tested, and the Relative activity (Enterovirus [1]) was 2.7, the MIC50 (Coxsackievirus [2]) was 2 µM (≈ 0.53 µg/mL) and the MIC50 (Enterovirus [3]) was 19 µM (≈ 5.04 µg/mL). The Relative activity (Enterovirus [4]) was 4.1, the Toxicity (HeLa) was 377 µM and the MIC50 (Enterovirus [5]) was 5 µM (≈ 1.33 µg/mL). The Relative activity (Coxsackievirus [6]) was 13.

Work on `N#Cc1cc([N+](=O)[O-])ccc1Oc1ccc(C(F)(F)F)cc1` yielded a Relative activity (Enterovirus [1]) of 13, an MIC50 (Coxsackievirus [2]) of 2 µM (≈ 0.616 µg/mL) and an MIC50 (Enterovirus [3]) of 1 µM (≈ 0.308 µg/mL). It also gave a Relative activity (Enterovirus [4]) of 1.3, a Toxicity (HeLa) of 162 µM and an MIC50 (Enterovirus [5]) of 10 µM (≈ 3.08 µg/mL). The Relative activity (Coxsackievirus [6]) was 13.

With `N#Cc1cc([N+](=O)[O-])ccc1Oc1c(Cl)cccc1Cl` the Relative activity (Enterovirus [1]) was 25, the MIC50 (Coxsackievirus [2]) was 16.2 µM (≈ 5.01 µg/mL) and the MIC50 (Enterovirus [3]) was 0.52 µM (≈ 0.161 µg/mL). The Relative activity (Enterovirus [4]) was 5.3, the Toxicity (HeLa) was over 65 µM and the MIC50 (Enterovirus [5]) was 3.9 µM (≈ 1.21 µg/mL). It also gave a Relative activity (Coxsackievirus [6]) of 0.8.

For `CC(=O)c1ccc(Oc2ccc([N+](=O)[O-])cc2C#N)cc1`, the Relative activity (Enterovirus [1]) was 1.2, the MIC50 (Coxsackievirus [2]) was 3.5 µM (≈ 0.988 µg/mL) and the MIC50 (Enterovirus [3]) was 11.1 µM (≈ 3.13 µg/mL). For the same compound, the Relative activity (Enterovirus [4]) was 0.59, the Toxicity (HeLa) was over 177 µM and the MIC50 (Enterovirus [5]) was 22.2 µM (≈ 6.27 µg/mL). It also gave a Relative activity (Coxsackievirus [6]) of 0.68.

For `N#Cc1cc([N+](=O)[O-])ccc1Oc1ccc(Cl)cc1Cl`, the Relative activity (Enterovirus [1]) was 49.8, the MIC50 (Coxsackievirus [2]) was 3.9 µM (≈ 1.21 µg/mL) and the MIC50 (Enterovirus [3]) was 0.52 µM (≈ 0.161 µg/mL). It also gave a Relative activity (Enterovirus [4]) of 85.6, a Toxicity (HeLa) of over 324 µM and an MIC50 (Enterovirus [5]) of 0.97 µM (≈ 0.3 µg/mL). The Relative activity (Coxsackievirus [6]) was 13.3.

In the case of `COc1cccc(Oc2ccc([N+](=O)[O-])cc2C#N)c1`, the Relative activity (Enterovirus [1]) is reported as 1.4, the MIC50 (Coxsackievirus [2]) is reported as 4.6 µM (≈ 1.24 µg/mL) and the MIC50 (Enterovirus [3]) is reported as 9.3 µM (≈ 2.51 µg/mL). It also gave a Relative activity (Enterovirus [4]) of 1.1, a Toxicity (HeLa) of over 185 µM and an MIC50 (Enterovirus [5]) of 23 µM (≈ 6.22 µg/mL). For the same compound, the Relative activity (Coxsackievirus [6]) was 2.8.

Work on `N#Cc1cc([N+](=O)[O-])ccc1Oc1ccc(Cl)cc1` yielded a Relative activity (Enterovirus [1]) of 9.3, an MIC50 (Coxsackievirus [2]) of 3.6 µM (≈ 0.989 µg/mL) and an MIC50 (Enterovirus [3]) of 2.8 µM (≈ 0.769 µg/mL). For the same compound, the Relative activity (Enterovirus [4]) was 18.5, the Toxicity (HeLa) was over 364 µM and the MIC50 (Enterovirus [5]) was 1.4 µM (≈ 0.385 µg/mL). For the same compound, the Relative activity (Coxsackievirus [6]) was 7.2.

`Cc1ccc(Oc2ccc([N+](=O)[O-])cc2C#N)cc1` was tested, and the Relative activity (Enterovirus [1]) was 2, the MIC50 (Coxsackievirus [2]) was 2.4 µM (≈ 0.61 µg/mL) and the MIC50 (Enterovirus [3]) was 5.1 µM (≈ 1.3 µg/mL). The Relative activity (Enterovirus [4]) was 4.1, the Toxicity (HeLa) was 39 µM and the MIC50 (Enterovirus [5]) was 5.1 µM (≈ 1.3 µg/mL). For the same compound, the Relative activity (Coxsackievirus [6]) was 2.2.

Work on `N#Cc1cc([N+](=O)[O-])ccc1Oc1ccc(Br)cc1` yielded a Relative activity (Enterovirus [1]) of 6.8, an MIC50 (Coxsackievirus [2]) of 7.8 µM (≈ 2.49 µg/mL) and an MIC50 (Enterovirus [3]) of 3.8 µM (≈ 1.21 µg/mL). For the same compound, the Relative activity (Enterovirus [4]) was 6.8, the Toxicity (HeLa) was over 313 µM and the MIC50 (Enterovirus [5]) was 3.8 µM (≈ 1.21 µg/mL). For the same compound, the Relative activity (Coxsackievirus [6]) was 3.3.

Work on `COc1ccc(Oc2ccc(S(C)(=O)=O)cc2)cc1` yielded a Relative activity (Enterovirus [1]) of 0.58, an MIC50 (Coxsackievirus [2]) of 90 µM (≈ 25 µg/mL) and an MIC50 (Enterovirus [3]) of 45 µM (≈ 12.5 µg/mL). For the same compound, the Relative activity (Enterovirus [4]) was 0.58, the Toxicity (HeLa) was over 180 µM and the MIC50 (Enterovirus [5]) was 22.5 µM (≈ 6.26 µg/mL). For the same compound, the Relative activity (Coxsackievirus [6]) was 0.29.

Compound `Cc1ccc(Oc2ccc(S(C)(=O)=O)cc2)cc1` has a Relative activity (Enterovirus [1]) of 1, an MIC50 (Coxsackievirus [2]) of 25.4 µM (≈ 6.66 µg/mL) and an MIC50 (Enterovirus [3]) of 25.4 µM (≈ 6.66 µg/mL). For the same compound, the Relative activity (Enterovirus [4]) was 0.51, the Toxicity (HeLa) was 203 µM and the MIC50 (Enterovirus [5]) was 50.8 µM (≈ 13.3 µg/mL). For the same compound, the Relative activity (Coxsackievirus [6]) was 1.

For `N#Cc1cc([N+](=O)[O-])ccc1Oc1cc(Cl)cc(Cl)c1`, the Relative activity (Enterovirus [1]) was 1.6, the MIC50 (Coxsackievirus [2]) was 16.2 µM (≈ 5.01 µg/mL) and the MIC50 (Enterovirus [3]) was 8.1 µM (≈ 2.5 µg/mL). It also gave a Relative activity (Enterovirus [4]) of 1.6, a Toxicity (HeLa) of over 65 µM and an MIC50 (Enterovirus [5]) of 16.2 µM (≈ 5.01 µg/mL). For the same compound, the Relative activity (Coxsackievirus [6]) was 0.8.

For `N#Cc1cc([N+](=O)[O-])ccc1Oc1cccc(Cl)c1`, the Relative activity (Enterovirus [1]) was 44.7, the MIC50 (Coxsackievirus [2]) was 1.1 µM (≈ 0.302 µg/mL) and the MIC50 (Enterovirus [3]) was 0.58 µM (≈ 0.159 µg/mL). For the same compound, the Relative activity (Enterovirus [4]) was 23.6, the Toxicity (HeLa) was over 91 µM and the MIC50 (Enterovirus [5]) was 1.1 µM (≈ 0.302 µg/mL). The Relative activity (Coxsackievirus [6]) was 11.8.

With `N#Cc1cc([N+](=O)[O-])ccc1Oc1cc(Cl)ccc1Cl` the Relative activity (Enterovirus [1]) was 25, the MIC50 (Coxsackievirus [2]) was 2 µM (≈ 0.618 µg/mL) and the MIC50 (Enterovirus [3]) was 0.52 µM (≈ 0.161 µg/mL). For the same compound, the Relative activity (Enterovirus [4]) was 50, the Toxicity (HeLa) was over 162 µM and the MIC50 (Enterovirus [5]) was 0.26 µM (≈ 0.0804 µg/mL). It also gave a Relative activity (Coxsackievirus [6]) of 13.
